# Compound activity deposited in PubChem BioAssay by Broad Institute.
# This is a sample that favours compounds with a hit; in the whole collection about 2.9% have one here.
# dFosB act: activators of mouse delta FosB homodimer. P13346. purified delta FosB, TAMRA-CDK5 oligo fluorescence polarization; percent of positive-control signal above neutral wells. activation, % at 25 µM. 0.99% of 340,000 active. AID 493131;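 active = mean activation above about 17%, with every replicate also reaching it, limit read from the data, passing the limit was not always enough; inconclusive = only one of the two conditions met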
# PAX8 reporter: lowers PAX8-driven luciferase in RMG-I cells | RMG-I TPO-luciferase reporter, SteadyGlo, 24 h | inhibition, % at 12.6 µM | 1.2% of 360,000 active;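 active = mean replicate inhibition at least 60% with every replicate also reaching 60%; inconclusive = only one of the two criteria is met; inactive = mean below 60% and not all replicates reaching 60%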;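 also: luciferase light reporting Pax8 driven TPO promoter activity; plate controls were median of neutral control wells for no effect and mitoxantrone controls for full effect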
# Cneo AK release: Cryptococcus neoformans lysis via adenylate kinase release; C. neoformans lysis, adenylate kinase release luminescence, 4 h; normalised: neutral wells 0, clomiphene wells 100; lysis activity, % at 15 µM; 0.2% of 360,000 active;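 active = mean lysis activity across replicates of at least 80%, whatever share of replicates individually reach that level; inactive = mean lysis activity below 80%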
#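 Material: C. neoformans cells; Schedule: 4 h static compound exposure, 37 °C, read 1 h post-reagent; Measured by: adenylate kinase release luminescence; Read-out: signal increase indicating cell lysis; Controls: Clomiphene as positive lysis control.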
# CDK5 p35 inh: blocks human CDK5/p35 kinase activity; Q00535+Q15078; Recombinant CDK5/p35, ADP-Glo luminescence, 60 min; inhibition, % at 10 µM; 0.01% of 330,000 active; AID 488839;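 active = highest replicate inhibition of at least 50% and at least 75% of replicates reaching 50%; inconclusive = only one of the two criteria met; inactive = both criteria failed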;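 also: plate controls were DMSO neutral control for no effect and GW8510 at 10 µM for full effect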
# Target sequence (Q00535 whole entry, looked up): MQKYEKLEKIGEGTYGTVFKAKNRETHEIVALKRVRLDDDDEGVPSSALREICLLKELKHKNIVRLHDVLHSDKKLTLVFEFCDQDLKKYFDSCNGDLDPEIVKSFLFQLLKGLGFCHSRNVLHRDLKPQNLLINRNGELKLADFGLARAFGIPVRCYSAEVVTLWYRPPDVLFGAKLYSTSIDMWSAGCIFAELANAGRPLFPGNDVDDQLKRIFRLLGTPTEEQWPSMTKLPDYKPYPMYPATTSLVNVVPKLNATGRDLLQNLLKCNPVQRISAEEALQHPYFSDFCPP
# Target sequence (Q15078 whole entry, looked up): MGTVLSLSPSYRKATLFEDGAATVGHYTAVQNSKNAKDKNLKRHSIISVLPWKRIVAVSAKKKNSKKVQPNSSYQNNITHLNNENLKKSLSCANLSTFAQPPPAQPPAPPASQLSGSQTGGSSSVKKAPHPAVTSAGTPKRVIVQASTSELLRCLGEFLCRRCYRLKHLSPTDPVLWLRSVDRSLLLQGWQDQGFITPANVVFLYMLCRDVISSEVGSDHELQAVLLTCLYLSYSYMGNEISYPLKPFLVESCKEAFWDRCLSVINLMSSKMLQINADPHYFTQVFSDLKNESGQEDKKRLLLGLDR
# HIV Env fusion: HIV envelope-mediated fusion inhibition. HeLa-JRFL Env/CEM21 cell fusion, luciferase. inhibition, % at 12.3 µM. 1.1% of 360,000 active. AID 651610;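 active = mean replicate inhibition score of at least 50 and every replicate individually at or above 50; inconclusive = only one of the two criteria met; inactive = mean below 50 and not all replicates reaching 50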;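 also: 0% = plate neutral controls and 100% = maraviroc near 300 nM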
# INS-1E GSIS act: primary screen for activators of insulin secretion dependent on glucose, INS-1E cells, GLuc reporter luminescence; 0.61% of 370,000 active; activation, % at 16.6 µM; INS-1E GLuc reporter insulin secretion, 2-3 h;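 active = lowest replicate activation of at least 40%, so every replicate reaches that level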;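 also: 0% = median of neutral control wells and 100% = median of IBMX positive control wells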
# * = called active by the depositor; ? = inconclusive; . = no result given; [ ] = dose if it differs, or a comment.
SMILES,dFosB act,PAX8 reporter,Cneo AK release,CDK5 p35 inh,HIV Env fusion,INS-1E GSIS act
COc1ccc(CN(C)C[C@H]2OCCCC[C@@H](C)Oc3ccc(NC(=O)Nc4ccc(C(F)(F)F)cc4)cc3C(=O)N([C@H](C)CO)C[C@@H]2C)cc1,.,2,0,.,11[16.7 µM],-8
CCOC(=O)C1=CN(Cc2cccc(-c3cccnc3)c2)S(=O)(=O)N(C)C1C (configuration not stated),-10,101*,2,3,36,3
CC(C)c1cc(C(=O)Nc2cc(Br)ccc2O)no1,-4,.,-5,2,.,1
CN(C)C(=O)C[C@H]1CC[C@H](NC(=O)C2CC2)[C@H](CO)O1,.,.,3,.,-6[16.7 µM],17
C[C@H](CO)N1C[C@H](C)[C@H](CN(C)Cc2cccc(F)c2)OCc2ccccc2-c2ccccc2C1=O,.,10,.,.,75*[16.7 µM],-22
CCCCc1nnc2c(N(C)S(=O)(=O)c3ccccc3)nc3ccccc3n12,-7,30,1,-1,-3,44*
O=C(NCCC1=CCCCC1)C(=O)NCC(c1ccco1)N1CCN(c2ccccc2)CC1 (configuration not stated),-6,-1,.,2,7,126*
C[C@H](CO)N1C[C@H](C)[C@@H](CN(C)C(=O)Nc2ccc(C(F)(F)F)cc2)OCCCC[C@H](C)Oc2ccc(NC(=O)c3ccccc3)cc2C1=O,.,1,-1,.,61*[16.7 µM],-7
O=C(Nc1cccc([N+](=O)[O-])c1)N1CCCCCC1,-3,-6,0,-1,4,63*
CCn1c(O)c(N=Nc2ccc3ccccc3n2)c2ccccc21,-10,-216,.,5,-124,3
O=[N+]([O-])c1cc([N+](=O)[O-])c(Oc2cccc(Cl)c2Cl)cc1NN1CCCCC1,-6,0,4,-1,42,3
C/C=C/c1ccc2c(c1)O[C@@H](CN(C)CCC)[C@@H](C)CN([C@H](C)CO)S2(=O)=O,.,.,-4,.,-15[16.7 µM],-3
O=C(Nc1ccc2oc(-c3ccncc3)nc2c1)c1ccc2c(c1)OCO2,-7,6,.,0,10,7
C[C@@H]1CN([C@@H](C)CO)S(=O)(=O)c2ccc(C3=CCCC3)cc2O[C@@H]1CN(C)Cc1ccccc1F,.,10,90*,.,28[16.7 µM],6
CCN=C1NC(c2cccc(Cl)c2)C(C(=O)OC)=C(C)N1Cc1ccc(C(F)(F)F)cc1 (configuration not stated),.,26,.,.,22,2
CCCOCc1ccc(O)c2ncccc12,1,31,-4,0,16,16
C[C@@H]1CN([C@H](C)CO)C(=O)c2cc(/C=C/c3ccccc3)cnc2O[C@H]1CN(C)S(=O)(=O)c1ccc(F)cc1,.,5,-2,.,19[16.7 µM],-15
COc1ccc(NC(=O)Nc2ccc3c(c2)C(=O)N([C@H](C)CO)C[C@H](C)[C@H](CN(C)Cc2ccc(C(F)(F)F)cc2)OCCCC[C@H](C)O3)cc1,.,99*,2,.,64*[16.7 µM],-8
COc1cc(C#Cc2c(-c3cncn3C)n(C)c3ccc(-c4cc(OC)c(OC)c(OC)c4)cc23)cc(OC)c1,-4,73*,0,1,34,.
C/C=C/c1ccc([C@@H]2[C@@H](CN(C)C(=O)CC)N(C(=O)C3CC3)[C@H]2CO)cc1,.,-7,4,.,.,-2
C[C@H]1CCCCO[C@@H](CN(C)Cc2ccc3c(c2)OCO3)[C@@H](C)CN([C@@H](C)CO)C(=O)c2cc(NC(=O)Nc3ccc4c(c3)OCO4)ccc2O1,.,10,1,.,84*[16.7 µM],-35
C[C@H](CO)N1C[C@H](C)[C@H](CN(C)C(=O)Cc2ccccc2)OCc2ccccc2-c2c(n(C)c3ccccc23)C1=O,.,9,.,.,58*[16.7 µM],-10
OCCCNc1nc(-c2ccccc2)c2cc(Br)ccc2n1,-10,-1,0,1,26,55*
CC(C)C[C@H](NC(=O)c1nc[nH]c1C(=O)N[C@@H](CC(C)C)C(=O)OC(C)(C)C)C(=O)OC(C)(C)C,8,66*,-1,-1,70*,.
CCC(=O)N(CC)C1=C(O)c2ccccc2C(=O)C1=O,-12,.,.,-1,.,-10
SMILES,dFosB act,PAX8 reporter,Cneo AK release,CDK5 p35 inh,HIV Env fusion,INS-1E GSIS act
CCOc1ccc(NC(=O)C2CCCN(S(=O)(=O)c3ccc4[nH]c(=O)ccc4c3)C2)cc1 (configuration not stated),15,10,13,2,-2,14
COCC(=O)Nc1ccc2c(c1)OC[C@H](C)N(C(=O)c1ccccn1)C[C@@H](C)[C@@H](OC)CN(C)C2=O,.,11,0,.,5[16.7 µM],12
CCOC(=O)C1=C(c2ccccc2)NC(SCC(=O)Nc2cccc(C)c2)=C(C#N)C1c1ccco1 (configuration not stated),-12,.,.,-2,111*,-18
CN1C[C@H]2[C@@H](c3ccccc31)[C@@H](CO)N2C(=O)Nc1ccccc1Cl,.,-37,0,.,.,11
O=C(Nc1cccc(NC(=O)c2ccccc2Cl)c1)c1ccc([N+](=O)[O-])o1,-3,98*,-1,0,-27,0
O=C(Cc1cccc2ccccc12)NCC(=O)N1CCN(Cc2cccc(C(F)(F)F)c2)CC1,-15,31,-1,-5,.,-10
O=C(Nc1nccs1)c1cc(N2CCOCC2)nc2ccccc12,-7,.,-2,-2,.,46*
Cn1c(-c2ccccc2)c[n+]2c1-c1ccccc1C2,-3,25,.,0,57*,5
CCCNC(=O)[C@@H]1[C@@H](CO)[C@@H]2Cn3c(ccc(C4=CCCCC4)c3=O)[C@H]1N2,.,1,-4,.,.,32
CN(C)CC(=O)N[C@@H]1CC[C@@H](CCNC(=O)C2CCCCC2)O[C@@H]1CO,.,-3,-3,.,-15[16.7 µM],1
COc1ccc(C#Cc2ccc([C@H]3[C@H]4CN(C(=O)Nc5ccccc5F)CC(=O)N4[C@H]3CO)cc2)cc1,.,.,.,.,.,-42
CCc1ccc(C(C)NC(=S)NCc2ccc(F)cc2)cc1 (configuration not stated),-10,8,115*,-1,19,-20
O=C(C[C@@H]1C=C[C@H](NS(=O)(=O)c2ccccc2)[C@H](CO)O1)N1CCN(c2ccccc2)CC1,.,-9,.,.,.,2
COc1ccc2c3c(n(C)c2c1)[C@@H](CO)N(C(C)=O)CC31CN(Cc2ccccc2OC)C1,.,.,.,.,.,7
COc1ccc([C@@H]2[C@@H]3C(=O)N(C(C)(C)C)C(=O)[C@@H]3[C@]3(Cc4ccccc4)C(=O)N(c4ccccc4)C(=O)N23)cc1,-9,-8,-1,0,4,-9
Cc1noc(C)c1S(=O)(=O)Nc1ccc2c(c1)C(=O)N([C@@H](C)CO)C[C@@H](C)[C@H](CN(C)Cc1ccc(C(F)(F)F)cc1)OCCCC[C@H](C)O2,.,64*,7,.,27[16.7 µM],-12
COCC(=O)N1CC(=O)N2[C@H](CO)[C@H](c3ccc(-c4cccnc4)cc3)[C@H]2C1,.,.,.,.,.,0
